Measurements as given in ChEMBL document CHEMBL1649147, “Antistaphylococcal activity of dihydrophthalazine antifolates, a family of novel antibacterial drugs” (2009).
Values after ≈ are worked out from the molar mass of the structure shown.

Tests used:
Staphylococcus aureus [1] = test: Antibacterial activity against methicillin-resistant Staphylococcus aureus 145 by broth macrodilution method; format: functional
Staphylococcus aureus [2] = test: Antibacterial activity against methicillin-susceptible Staphylococcus aureus ATCC 29213 after 50 passages by agar dilution method; format: functional; settings: ATCC29213
Procedure, shortened: (§1)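 Daily serial passage for up to 50 days at 35°C for 24 h in 1 ml MHB. […] Each transfer used 10 µl from the tube nearest the MIC (1–2 dilutions below) with the same turbidity as the drug-free control. […] MICs were measured by agar dilution, with changes given as log2 steps.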

[3] = system: Staphylococcus epidermidis; test: Antibacterial activity against methicillin-resistant, Linezolid non-susceptible coagulase-negative Staphylococcus epidermidis 345 by agar dilution method; format: functional
Staphylococcus aureus [4] = test: Antibacterial activity against methicillin-susceptible Staphylococcus aureus 505 by broth macrodilution method; format: functional
[5] = system: Staphylococcus epidermidis; test: Antibacterial activity against methicillin-resistant, vancomycin-intermediate coagulase-negative Staphylococcus epidermidis 225 by agar dilution method; format: functional
Procedure, shortened: (§2)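 Agar dilution on Mueller-Hinton agar per CLSI guidelines. S. aureus ATCC 29213 and E. faecalis ATCC 29212 were run with each set, and test MICs were accepted only when the control strains fell within acceptable ranges.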

[6] = system: Staphylococcus epidermidis; test: Antibacterial activity against methicillin-resistant coagulase-negative Staphylococcus epidermidis 345 by broth macrodilution method; format: functional
[7] = system: coagulase-negative staphylococci; test: Antibacterial activity against methicillin-susceptible coagulase-negative staphylococci by agar dilution method
Staphylococcus aureus [8] = test: Antibacterial activity against Tmp-susceptible coagulase-negative Staphylococcus aureus by agar dilution method; format: functional
Procedure, shortened: (§3)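 MICs by agar dilution on Mueller-Hinton agar following CLSI guidelines. S. aureus ATCC 29213 and E. faecalis ATCC 29212 were run as quality controls with each set, and test-strain MICs were kept only if control MICs fell within acceptable ranges.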

[9] = system: Staphylococcus epidermidis; test: Antibacterial activity against methicillin-susceptible coagulase-negative Staphylococcus epidermidis 057 by broth macrodilution method; format: functional
[10] = system: Staphylococcus epidermidis; test: Antibacterial activity against methicillin-susceptible coagulase-negative Staphylococcus epidermidis 057 after 10 passages by agar dilution method; format: functional; procedure, shortened: as §1
Staphylococcus aureus [11] = test: Antibacterial activity against methicillin-susceptible, vancomycin-intermediate Staphylococcus aureus 505 by broth macrodilution method; format: functional
[12] = system: Staphylococcus epidermidis; test: Antibacterial activity against methicillin-resistant coagulase-negative Staphylococcus epidermidis 225 by broth macrodilution method; format: functional
[13] = system: coagulase-negative staphylococci; test: Antibacterial activity against methicillin-resistant coagulase-negative staphylococci by agar dilution method
[14] = system: coagulase-negative staphylococci; test: Antibacterial activity against Tmp-susceptible coagulase-negative staphylococci by agar dilution method
[15] = system: Staphylococcus epidermidis; test: Antibacterial activity against methicillin-resistant, Linezolid non-susceptible coagulase-negative Staphylococcus epidermidis 345 after 50 passages by agar dilution method; format: functional
Procedure, shortened: (§4)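 Daily serial passage for up to 50 days at 35°C for 24 h in 1 ml MHB. Each transfer used 10 µl from the tube nearest the MIC (1–2 dilutions below) with the same turbidity as the drug-free control. MICs were measured by agar dilution, with changes given as log2 steps.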

Staphylococcus aureus [16] = test: Antibacterial activity against Tmp-susceptible Staphylococcus aureus by agar dilution method; format: functional; procedure, shortened: as §3
[17] = system: Staphylococcus epidermidis; test: Antibacterial activity against methicillin-susceptible coagulase-negative Staphylococcus epidermidis 051 after 50 passages by agar dilution method; format: functional; procedure, shortened: as §4
Staphylococcus aureus [18] = test: Antibacterial activity against methicillin-susceptible Staphylococcus aureus by agar dilution method; format: functional; procedure, shortened: as §2
Staphylococcus aureus [19] = test: Antibacterial activity against vancomycin-resistant Staphylococcus aureus VRS1 by broth macrodilution method; format: functional
Procedure, shortened: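 Michigan VRSA strain, one of 12 staphylococci later used in time-kill studies. MIC was determined by broth macrodilution and reported in μg/ml.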

Staphylococcus aureus [20] = test: microbe, parasite or virus in culture; settings: 505
Staphylococcus aureus [21] = test: Antibacterial activity against methicillin-susceptible Staphylococcus aureus ATCC 29213 by broth macrodilution method; format: functional; settings: ATCC29213
Staphylococcus aureus [22] = test: Antibacterial activity against methicillin-resistant Staphylococcus aureus ATCC 43300 by broth macrodilution method; format: functional; settings: ATCC43300
[23] = system: coagulase-negative staphylococci; test: Antibacterial activity against Tmp-resistant coagulase-negative staphylococci by agar dilution method
[24] = system: Staphylococcus epidermidis; test: Antibacterial activity against methicillin-resistant coagulase-negative Staphylococcus epidermidis 074 by broth macrodilution method; format: functional
[25] = system: Staphylococcus epidermidis; test: Antibacterial activity against methicillin-resistant coagulase-negative Staphylococcus epidermidis 197 after 50 passages by agar dilution method; format: functional; procedure, shortened: as §4
Staphylococcus aureus [26] = test: Antibacterial activity against methicillin-resistant and vancomycin-resistant Staphylococcus aureus VRS1 by agar dilution method; format: functional; procedure, shortened: as §2
[27] = system: Staphylococcus epidermidis; test: Antibacterial activity against methicillin-susceptible coagulase-negative Staphylococcus epidermidis 051 by broth macrodilution method; format: functional
[28] = system: Staphylococcus epidermidis; test: Antibacterial activity against methicillin-resistant coagulase-negative Staphylococcus epidermidis 197 by broth macrodilution method; format: functional
Staphylococcus aureus [29] = test: Antibacterial activity against methicillin-resistant Staphylococcus aureus 507 by broth macrodilution method; format: functional
Staphylococcus aureus [30] = test: Antibacterial activity against methicillin-resistant Staphylococcus aureus by agar dilution method; format: functional; procedure, shortened: as §2
Staphylococcus aureus [31] = test: Antibacterial activity against Tmp-resistant Staphylococcus aureus by agar dilution method; format: functional; procedure, shortened: as §3
Staphylococcus aureus [32] = test: Antibacterial activity against methicillin-resistant Staphylococcus aureus ATCC 43300 after 50 passages by agar dilution method; format: functional; settings: ATCC43300
Procedure, shortened: (§5)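 Serial passage under drug. Inoculum was ~1 × 10^6 CFU/ml from overnight MHA growth, in 1 ml MHB at 35°C for 24 h. Drug ranged from 4 log2 steps above to 3 log2 steps below the MIC. […] MIC change is given as log2 steps.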

[33] = system: Staphylococcus epidermidis; test: Antibacterial activity against methicillin-susceptible coagulase-negative Staphylococcus epidermidis 057 after 50 passages by agar dilution method; format: functional; procedure, shortened: as §4
[34] = system: Staphylococcus epidermidis; test: Antibacterial activity against methicillin-resistant, vancomycin-intermediate coagulase-negative Staphylococcus epidermidis 225 after 50 passages by agar dilution method; format: functional; procedure, shortened: as §1
Staphylococcus aureus [35] = test: Antibacterial activity against methicillin-susceptible, vancomycin-intermediate Staphylococcus aureus 505 after 50 passages by agar dilution method; format: functional; procedure, shortened: as §1
Staphylococcus aureus [36] = test: Antibacterial activity against methicillin-resistant and vancomycin-resistant Staphylococcus aureus VRS1 after 50 passages by agar dilution method; format: functional; procedure, shortened: as §1
Staphylococcus aureus [37] = test: Antibacterial activity against methicillin-resistant Staphylococcus aureus 145 after 50 passages by agar dilution method; format: functional; procedure, shortened: as §5

Structure (SMILES)	MIC (Staphylococcus aureus [2]) [µg/mL]	MIC [3] [µg/mL]	MIC [5] [µg/mL]	MIC [6] [µg/mL]	MIC [7] [µg/mL]	MIC90 [7] [µg/mL]	MIC (Staphylococcus aureus [8]) [µg/mL]	MIC [9] [µg/mL]	MIC [12] [µg/mL]	MIC50 [13] [µg/mL]	MIC50 [14] [µg/mL]	MIC90 [14] [µg/mL]	MIC [15] [µg/mL]	MIC50 (Staphylococcus aureus [16]) [µg/mL]	MIC90 (Staphylococcus aureus [16]) [µg/mL]	MIC [17] [µg/mL]	MIC50 (Staphylococcus aureus [18]) [µg/mL]	MIC90 (Staphylococcus aureus [18]) [µg/mL]	MIC50 [23] [µg/mL]	MIC [24] [µg/mL]	other results
CCC[C@@H]1C[C@@H](C(=O)N[C@@H]([C@H]2O[C@H](SC)[C@H](O)[C@@H](O)[C@H]2O)[C@H](C)Cl)N(C)C1 [CLINDAMYCIN]	32 (≈ 75.3 µM)	2 (≈ 4.71 µM)	> 32	1 (≈ 2.35 µM)	0.125 (≈ 0.294 µM)	0.125 (≈ 0.294 µM)	≤ 0.06	0.125 (≈ 0.294 µM)	> 128	0.25 (≈ 0.588 µM)	0.125 (≈ 0.294 µM)	> 32	4 (≈ 9.41 µM)	> 32	> 32	4 (≈ 9.41 µM)	0.125 (≈ 0.294 µM)	> 32	2 (≈ 4.71 µM)	0.25 (≈ 0.588 µM)	MIC (Staphylococcus aureus [1]): > 32 µg/mL; MIC (Staphylococcus aureus [4]): 0.125 µg/mL (≈ 0.294 µM); MIC [10]: > 128 µg/mL; MIC (Staphylococcus aureus [11]): 0.125 µg/mL (≈ 0.294 µM); MIC (Staphylococcus aureus [19]): > 512 µg/mL; MIC (Staphylococcus aureus [20]): > 128 µg/mL; MIC (Staphylococcus aureus [21]): 0.125 µg/mL (≈ 0.294 µM); MIC (Staphylococcus aureus [22]): > 32 µg/mL; MIC [25]: 2 µg/mL (≈ 4.71 µM); MIC (Staphylococcus aureus [26]): > 32 µg/mL; MIC [27]: 0.125 µg/mL (≈ 0.294 µM); MIC [28]: 0.125 µg/mL (≈ 0.294 µM); MIC (Staphylococcus aureus [29]): 512 µg/mL (≈ 1200 µM)
CC(=O)NC[C@H]1CN(c2ccc(N3CCOCC3)c(F)c2)C(=O)O1 [LINEZOLID]	16 (≈ 47.4 µM)	32 (≈ 94.9 µM)	2 (≈ 5.93 µM)	64 (≈ 190 µM)	1 (≈ 2.96 µM)	2 (≈ 5.93 µM)	1 (≈ 2.96 µM)	2 (≈ 5.93 µM)	2 (≈ 5.93 µM)	1 (≈ 2.96 µM)	1 (≈ 2.96 µM)	2 (≈ 5.93 µM)	128 (≈ 379 µM)	2 (≈ 5.93 µM)	2 (≈ 5.93 µM)	128 (≈ 379 µM)	2 (≈ 5.93 µM)	2 (≈ 5.93 µM)	1 (≈ 2.96 µM)	1 (≈ 2.96 µM)	MIC50 (Staphylococcus aureus [30]): 2 µg/mL (≈ 5.93 µM); MIC90 (Staphylococcus aureus [30]): 2 µg/mL (≈ 5.93 µM); MIC (Staphylococcus aureus [31]): 1 µg/mL (≈ 2.96 µM); MIC50 (Staphylococcus aureus [31]): 1 µg/mL (≈ 2.96 µM); MIC90 (Staphylococcus aureus [31]): 2 µg/mL (≈ 5.93 µM); MIC90 [13]: 2 µg/mL (≈ 5.93 µM); MIC (Staphylococcus aureus [32]): 64 µg/mL (≈ 190 µM); MIC [33]: 64 µg/mL (≈ 190 µM); MIC [34]: 16 µg/mL (≈ 47.4 µM); MIC (Staphylococcus aureus [35]): 16 µg/mL (≈ 47.4 µM); MIC90 [23]: 2 µg/mL (≈ 5.93 µM); MIC [25]: 32 µg/mL (≈ 94.9 µM); MIC [27]: 2 µg/mL (≈ 5.93 µM); MIC [28]: 2 µg/mL (≈ 5.93 µM); MIC (Staphylococcus aureus [36]): 32 µg/mL (≈ 94.9 µM); MIC (Staphylococcus aureus [37]): 16 µg/mL (≈ 47.4 µM)
